Results as given in ChEMBL document CHEMBL4028864 (J Med Chem, 2017).
pIC50: −log10 of the molar value. Converted amounts (≈) assume the structure as drawn.

How the values were obtained:
MDA-MB-231 = experiment: cells; assay type: functional, cell-based; conditions: Homo sapiens, MDA-MB-231, 72 h
PC-3 = experiment: cells; assay type: functional, cell-based; conditions: Homo sapiens, PC-3, 72 h
[1] = biological target: T1, Protein deacetylase HDAC6 (Homo sapiens, UniProt Q9UBN7); experiment: Inhibition of N-terminal GST tagged human HDAC6 (1 to 1215 residues) expressed in baculovirus infected insect cells using RHKKAc as substrate in presence of ATP
T1 sequence (Q9UBN7 whole entry): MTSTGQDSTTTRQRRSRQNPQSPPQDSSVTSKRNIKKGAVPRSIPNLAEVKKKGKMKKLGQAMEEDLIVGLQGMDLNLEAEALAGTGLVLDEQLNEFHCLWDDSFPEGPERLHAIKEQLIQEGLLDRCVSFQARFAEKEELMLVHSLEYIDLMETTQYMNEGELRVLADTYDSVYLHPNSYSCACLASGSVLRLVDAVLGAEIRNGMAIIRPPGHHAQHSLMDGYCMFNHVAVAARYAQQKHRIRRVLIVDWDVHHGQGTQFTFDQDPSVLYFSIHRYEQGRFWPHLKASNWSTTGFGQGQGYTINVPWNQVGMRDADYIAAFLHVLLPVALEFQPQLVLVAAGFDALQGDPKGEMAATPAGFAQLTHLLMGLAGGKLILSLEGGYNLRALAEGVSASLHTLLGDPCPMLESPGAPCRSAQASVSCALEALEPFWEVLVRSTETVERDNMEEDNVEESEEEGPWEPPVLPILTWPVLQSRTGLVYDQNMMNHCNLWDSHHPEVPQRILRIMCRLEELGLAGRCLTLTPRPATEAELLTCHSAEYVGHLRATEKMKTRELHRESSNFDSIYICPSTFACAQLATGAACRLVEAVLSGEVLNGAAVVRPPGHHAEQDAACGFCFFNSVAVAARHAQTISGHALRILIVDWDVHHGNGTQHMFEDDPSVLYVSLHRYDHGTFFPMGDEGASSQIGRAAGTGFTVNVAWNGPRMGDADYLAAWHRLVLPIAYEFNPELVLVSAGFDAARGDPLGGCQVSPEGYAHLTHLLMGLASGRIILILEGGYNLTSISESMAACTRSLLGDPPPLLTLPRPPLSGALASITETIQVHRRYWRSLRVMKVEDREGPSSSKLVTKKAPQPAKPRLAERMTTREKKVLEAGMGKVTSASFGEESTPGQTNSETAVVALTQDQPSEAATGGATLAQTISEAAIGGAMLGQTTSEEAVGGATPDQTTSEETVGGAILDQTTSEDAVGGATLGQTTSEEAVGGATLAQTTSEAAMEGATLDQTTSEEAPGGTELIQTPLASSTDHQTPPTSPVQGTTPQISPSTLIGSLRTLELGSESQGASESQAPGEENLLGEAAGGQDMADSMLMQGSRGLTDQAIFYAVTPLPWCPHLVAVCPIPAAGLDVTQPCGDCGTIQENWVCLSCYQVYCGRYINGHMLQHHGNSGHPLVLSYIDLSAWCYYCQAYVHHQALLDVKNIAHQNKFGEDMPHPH

[2] = biological target: Tyrosine-protein kinase JAK1 (Homo sapiens, UniProt P23458); experiment: Inhibition of human JAK1 using poly[Glu:Tyr] as substrate in presence of [gamma-33P]-ATP
Chain of Tyrosine-protein kinase JAK1 (P23458 whole entry): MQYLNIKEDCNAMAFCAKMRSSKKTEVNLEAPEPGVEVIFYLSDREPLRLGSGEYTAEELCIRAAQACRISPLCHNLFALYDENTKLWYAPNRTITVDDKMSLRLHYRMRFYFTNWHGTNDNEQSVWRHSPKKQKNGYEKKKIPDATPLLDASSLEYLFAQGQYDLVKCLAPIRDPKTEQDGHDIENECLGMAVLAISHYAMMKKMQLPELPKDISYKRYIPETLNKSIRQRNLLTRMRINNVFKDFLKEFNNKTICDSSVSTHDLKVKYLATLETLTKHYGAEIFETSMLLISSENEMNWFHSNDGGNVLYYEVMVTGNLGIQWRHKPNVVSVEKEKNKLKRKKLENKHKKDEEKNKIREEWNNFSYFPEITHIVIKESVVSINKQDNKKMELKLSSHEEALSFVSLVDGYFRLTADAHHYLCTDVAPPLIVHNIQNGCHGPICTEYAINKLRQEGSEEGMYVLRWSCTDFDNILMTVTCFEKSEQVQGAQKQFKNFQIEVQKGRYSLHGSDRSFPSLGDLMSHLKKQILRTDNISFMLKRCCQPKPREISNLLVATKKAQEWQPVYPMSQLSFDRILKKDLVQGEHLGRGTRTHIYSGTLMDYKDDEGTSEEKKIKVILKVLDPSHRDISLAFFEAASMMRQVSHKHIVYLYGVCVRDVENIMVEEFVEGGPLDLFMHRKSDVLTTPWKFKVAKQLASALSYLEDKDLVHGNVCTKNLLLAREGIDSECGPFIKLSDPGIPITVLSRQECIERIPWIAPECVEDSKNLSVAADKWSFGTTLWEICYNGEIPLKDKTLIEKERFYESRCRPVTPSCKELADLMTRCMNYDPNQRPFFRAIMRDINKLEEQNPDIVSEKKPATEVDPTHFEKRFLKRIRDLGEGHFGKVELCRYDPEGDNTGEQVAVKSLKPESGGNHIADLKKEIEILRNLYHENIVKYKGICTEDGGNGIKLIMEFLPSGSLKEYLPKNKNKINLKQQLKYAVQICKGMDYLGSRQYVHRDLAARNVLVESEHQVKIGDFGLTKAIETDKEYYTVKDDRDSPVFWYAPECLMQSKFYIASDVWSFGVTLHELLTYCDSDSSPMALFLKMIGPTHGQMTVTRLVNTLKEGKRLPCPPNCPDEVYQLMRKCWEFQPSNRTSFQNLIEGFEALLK
In short: (§1)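 Kinase inhibition was tested by radiometric "Hotspot" profiling at a contract laboratory with 10 μM ATP.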

Histone deacetylase 1 = Histone deacetylase 1 (Homo sapiens, UniProt Q13547); experiment: Inhibition of C-terminal FLAG His tagged full length human recombinant HDAC1 (1 to 482 residues) expressed in baculovirus infected sf21 cells using RHKKAc as substrate in presence of ATP
Chain of Histone deacetylase 1 (Q13547 whole entry, the tested form may be a part): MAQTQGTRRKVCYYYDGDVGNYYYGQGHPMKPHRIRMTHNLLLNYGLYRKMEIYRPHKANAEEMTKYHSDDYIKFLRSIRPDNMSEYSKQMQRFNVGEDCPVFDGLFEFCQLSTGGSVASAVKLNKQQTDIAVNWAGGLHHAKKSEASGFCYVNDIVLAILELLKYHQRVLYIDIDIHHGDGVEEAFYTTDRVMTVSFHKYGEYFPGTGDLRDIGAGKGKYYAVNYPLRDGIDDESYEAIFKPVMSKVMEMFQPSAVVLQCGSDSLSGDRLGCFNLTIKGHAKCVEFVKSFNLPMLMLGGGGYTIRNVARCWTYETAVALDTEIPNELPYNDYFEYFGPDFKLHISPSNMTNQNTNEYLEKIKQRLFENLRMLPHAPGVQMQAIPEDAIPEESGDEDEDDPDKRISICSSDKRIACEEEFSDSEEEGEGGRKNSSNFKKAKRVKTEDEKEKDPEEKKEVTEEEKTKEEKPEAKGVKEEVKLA

Plasma = experiment: Drug uptake in Wistar rat plasma at 5 mg/kg, po administered via gavage or 1 mg/kg, iv after 4 to 24 hrs by LC-MS/MS analysis; assay type: ADME, organism-based; conditions: in vivo
In short: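 Wistar rats dosed once at 5 mg/kg po or 1 mg/kg iv. Plasma levels were followed as mean ± SEM over 24 h postdose and checked against the limit of quantitation at each time point.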

[3] = Thermodynamic aqueous solubility of the compound at pH 7.4 after 3 hrs by UV absorbance based assay; assay type: physicochemical; conditions: read-out: Therm_solubility
In short: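 A 20 mM DMSO stock was diluted 1:100 into pH 7.4 PBS, then shaken at 250 rpm for 3 or 24 h at 22.5 ± 2.5 °C. The mixture was filtered and the filtrate diluted with acetonitrile/universal buffer. Absorbance was read at 310 nm against a 6.25–200 μM calibration curve, in triplicate.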

[4] = biological target: Histone deacetylase 4 (Homo sapiens) (UniProt P56524); experiment: Inhibition of N-terminal GST tagged/C-terminal His tagged human recombinant HDAC4 (627 to 1084 residues) expressed in Baculovirus infected insect cells in presence of ATP; conditions: concentration not given here
Chain of Histone deacetylase 4 (Homo sapiens) (P56524 whole entry, the tested form may be a part): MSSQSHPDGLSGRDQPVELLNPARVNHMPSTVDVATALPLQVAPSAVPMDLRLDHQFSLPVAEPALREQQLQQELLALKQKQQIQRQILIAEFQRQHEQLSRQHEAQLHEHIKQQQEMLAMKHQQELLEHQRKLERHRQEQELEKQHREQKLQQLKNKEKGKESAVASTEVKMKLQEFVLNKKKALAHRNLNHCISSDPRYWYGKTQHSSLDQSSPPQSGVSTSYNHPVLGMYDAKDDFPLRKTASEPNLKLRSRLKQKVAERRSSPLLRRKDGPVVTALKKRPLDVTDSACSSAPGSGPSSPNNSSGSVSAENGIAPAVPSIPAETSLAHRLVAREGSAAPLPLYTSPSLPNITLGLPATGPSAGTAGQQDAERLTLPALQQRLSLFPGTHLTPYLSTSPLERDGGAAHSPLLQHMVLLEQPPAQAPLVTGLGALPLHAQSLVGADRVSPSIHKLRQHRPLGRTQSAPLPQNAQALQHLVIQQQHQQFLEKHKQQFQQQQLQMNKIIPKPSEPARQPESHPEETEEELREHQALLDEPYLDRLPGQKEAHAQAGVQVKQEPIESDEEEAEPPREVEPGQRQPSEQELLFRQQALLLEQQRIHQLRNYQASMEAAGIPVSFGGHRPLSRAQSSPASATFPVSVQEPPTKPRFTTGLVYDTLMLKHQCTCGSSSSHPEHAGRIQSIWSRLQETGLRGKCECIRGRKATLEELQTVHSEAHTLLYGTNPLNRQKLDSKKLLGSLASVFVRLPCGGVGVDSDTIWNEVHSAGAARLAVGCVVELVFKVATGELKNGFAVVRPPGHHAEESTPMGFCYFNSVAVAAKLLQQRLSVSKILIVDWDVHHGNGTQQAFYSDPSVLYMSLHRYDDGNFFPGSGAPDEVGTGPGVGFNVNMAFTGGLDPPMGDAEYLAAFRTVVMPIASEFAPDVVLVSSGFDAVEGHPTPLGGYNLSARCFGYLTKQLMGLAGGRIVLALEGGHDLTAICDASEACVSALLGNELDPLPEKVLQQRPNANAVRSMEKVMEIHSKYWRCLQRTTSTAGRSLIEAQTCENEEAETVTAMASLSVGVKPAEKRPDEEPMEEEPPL
In short: (§2)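 HDAC enzyme inhibition was run by a contract laboratory.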

MOLM-14 = experiment: Induction of apoptosis in human MOLM14 cells assessed as increase in cleaved PARP level at 1 to 6 uM after 24 hrs by immunoblotting analysis; assay type: functional, cell-based
In short: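 KMS-12-BM and MOLM-14 cells were treated for 24 h and then lysed. Cleaved PARP was detected by immunoblotting.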

OPM-2 = experiment: Antiproliferative activity against human OPM2 cells after 48 hrs by CellTiter-Glo luminescent assay; assay type: functional, cell-based; conditions: OPM-2, 48 h
[5] = biological target: Histone deacetylase 3/Nuclear receptor corepressor 2 (HDAC3/NCoR2) (Homo sapiens, UniProt O15379); experiment: Inhibition of human recombinant HDAC3 (1 to 428 residues)/N-terminal GST-tagged NCOR2 (395 to 489 residues) expressed in Baculovirus infected insect cells in presence of ATP
In short: as §2

[6] = biological target: Non-receptor tyrosine-protein kinase TYK2 (Homo sapiens, UniProt P29597); experiment: Inhibition of human TYK2 using KKSRGDYMTMQIG as substrate in presence of [gamma-33P]-ATP
Chain of Non-receptor tyrosine-protein kinase TYK2 (P29597 whole entry): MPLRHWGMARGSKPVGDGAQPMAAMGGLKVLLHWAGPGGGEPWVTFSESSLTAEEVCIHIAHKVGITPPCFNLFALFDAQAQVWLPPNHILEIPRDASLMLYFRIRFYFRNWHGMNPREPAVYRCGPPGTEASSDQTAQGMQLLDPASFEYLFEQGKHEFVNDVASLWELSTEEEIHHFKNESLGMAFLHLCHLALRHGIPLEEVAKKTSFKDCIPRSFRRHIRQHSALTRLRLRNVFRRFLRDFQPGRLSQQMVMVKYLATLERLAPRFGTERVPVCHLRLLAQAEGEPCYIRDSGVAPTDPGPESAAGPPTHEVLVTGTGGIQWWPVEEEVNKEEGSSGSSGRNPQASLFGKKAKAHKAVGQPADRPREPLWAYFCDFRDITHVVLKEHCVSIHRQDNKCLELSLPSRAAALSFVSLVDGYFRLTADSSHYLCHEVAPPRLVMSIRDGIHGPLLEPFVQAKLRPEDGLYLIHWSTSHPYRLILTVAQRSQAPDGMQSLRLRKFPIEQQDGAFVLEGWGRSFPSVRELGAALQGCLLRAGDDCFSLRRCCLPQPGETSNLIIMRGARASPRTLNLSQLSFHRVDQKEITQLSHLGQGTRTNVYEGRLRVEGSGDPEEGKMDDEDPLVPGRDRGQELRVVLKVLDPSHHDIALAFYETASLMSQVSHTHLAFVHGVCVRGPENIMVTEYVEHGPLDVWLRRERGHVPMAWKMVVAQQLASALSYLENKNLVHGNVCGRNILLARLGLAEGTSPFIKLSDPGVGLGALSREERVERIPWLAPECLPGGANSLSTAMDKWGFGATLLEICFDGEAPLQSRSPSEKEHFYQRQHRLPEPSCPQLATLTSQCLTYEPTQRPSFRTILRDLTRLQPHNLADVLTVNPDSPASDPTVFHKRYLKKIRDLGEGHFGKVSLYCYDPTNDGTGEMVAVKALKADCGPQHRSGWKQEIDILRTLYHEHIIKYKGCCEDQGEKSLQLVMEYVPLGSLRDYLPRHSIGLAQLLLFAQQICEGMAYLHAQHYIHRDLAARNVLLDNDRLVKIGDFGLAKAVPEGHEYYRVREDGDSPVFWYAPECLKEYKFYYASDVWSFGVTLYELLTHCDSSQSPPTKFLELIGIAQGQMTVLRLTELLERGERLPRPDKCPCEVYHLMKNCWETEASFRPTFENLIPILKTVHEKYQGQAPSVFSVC
In short: as §1

pIC50 (MDA-MB-231): 6.10
pIC50 (PC-3): 5.62
pIC50 [1]: 8.85
pIC50 [2]: 7.77
pIC50 (Histone deacetylase 1): 8.16
Drug uptake (Plasma): Not Active
solubility thermodynamic at 3 h [3]: 66.2 µg/mL (≈ 202 µM)
inhibition [4]: 23%
pIC50 [5]: 8.41
pIC50 [6]: 6.73
SMILES: O=C(CCCCCCn1cc(-c2ncnc3[nH]ccc23)cn1)NO
Activity (MOLM-14): Dose-dependent effect
pIC50 (OPM-2): 5.67
